According to ChEMBL document CHEMBL1124366, “Synthesis and biological properties of N63-carboxamides of teicoplanin antibiotics. Structure-activity relationships” (J Med Chem, 1989):
In brackets after ≈: the same amount, converted by molar mass.

Columns and labels:
[1] = tested on: Staphylococcus epidermidis; assay: In vitro minimum inhibitory concentration against Staphylococcus epidermis ATCC 12228; type: functional
[2] = tested on: Streptococcus pyogenes; assay: In vitro minimum inhibitory concentration against Streptococcus pyogenes C 203; type: functional
[3] = tested on: Staphylococcus aureus; assay: In vitro minimum inhibitory concentration against Staphylococcus aureus Tour; type: functional
[4] = tested on: Gram-negative bacteria; assay: Minimum inhibitory concentration of compound against Gram negative bacteria
[5] = tested on: Streptococcus pneumoniae; assay: In vitro minimum inhibitory concentration against Streptococcus pneumoniae UC41; type: functional
[6] = tested on: Streptococcus pyogenes; assay: Subcutaneously administration into mice infected with Streptococcus pyogenes C 203; type: functional; details: sc
How it was run: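 Mice (five per treatment group, five groups) infected intraperitoneally with about 10⁵ cells of Strep. pyogenes C 203, about 100× the LD50. ED50 (mg/kg) was calculated from the percentage of mice surviving at each dose on day 7.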

[7] = tested on: Enterococcus faecalis; assay: In vitro minimum inhibitory concentration against Streptococcus faecalis ATCC 7080; type: functional
[8] = tested on: Bacteria; assay: Minimum inhibitory concentration of compound against Gram negative bacteria; type: functional
[9] = tested on: Ac2-L-Lys-D-Ala-D-Ala peptide; assay: Association constant with Ac2-L-Lys-D-Ala-D-Ala
How it was run: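 UV difference spectroscopy at 24 ± 2 °C in 4-cm unthermostated cells. Antibiotic was at 30 μM in 10% MeOH in sodium phosphate buffer, pH 9, and titrated with Ac2-L-Lys-D-Ala-D-Ala. ΔA was monitored at 294 nm. Ka was taken from the slope of a Scatchard plot.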

[10] = tested on: Staphylococcus haemolyticus; assay: In vitro minimum inhibitory concentration against Staphylococcus hemolyticus 602 cell line; type: functional; details: strain 602
[11] = tested on: Pseudomonas aeruginosa; assay: In vitro minimum inhibitory concentration against Pseudomonas aeruginosa ATCC 10145; type: functional
[12] = tested on: Proteus vulgaris; assay: In vitro minimum inhibitory concentration against Proteus vulgaris X 19 ATCC 881; type: functional
[13] = tested on: Escherichia coli; assay: In vitro minimum inhibitory concentration against Escherichia coli SKF 12140; type: functional

Compound	MIC [1] [µg/mL]	MIC [2] [µg/mL]	MIC [3] [µg/mL]	MIC [4] [µg/mL]	MIC [5] [µg/mL]	ED50 [6] [mg/kg]	MIC [7] [µg/mL]	MIC [8] [µg/mL]	Ka [9] [M⁻¹]	MIC [10] [µg/mL]	MIC [11] [µg/mL]	MIC [12] [µg/mL]	MIC [13] [µg/mL]
CC(=O)N[C@@H]1[C@H](O[C@@H]2c3ccc(c(Cl)c3)Oc3cc4cc(c3O)Oc3ccc(cc3Cl)C[C@H]3NC(=O)[C@H](N)c5ccc(O)c(c5)Oc5cc(O)cc(c5)[C@H](NC3=O)C(=O)N[C@H]4C(=O)N[C@H]3C(=O)N[C@@H]2C(=O)N[C@H](C(=O)NCCN2CCOCC2)c2cc(O)cc(O[C@H]4O[C@H](CO)[C@@H](O)[C@@H](O)[C@@H]4O)c2-c2cc3ccc2O)O[C@@H](CO)[C@@H](O)[C@@H]1O	0.06 (≈ 0.0358 µM)	0.12 (≈ 0.0716 µM)	0.25 (≈ 0.149 µM)	> 128	0.5 (≈ 0.298 µM)	1.6	1 (≈ 0.596 µM)						
CC(=O)N[C@@H]1[C@H](O[C@@H]2c3ccc(c(Cl)c3)Oc3cc4cc(c3O)Oc3ccc(cc3Cl)C[C@H]3NC(=O)[C@H](N)c5ccc(O)c(c5)Oc5cc(O)cc(c5)[C@H](NC3=O)C(=O)N[C@H]4C(=O)N[C@H]3C(=O)N[C@@H]2C(=O)N[C@H](C(=O)N2CCSCC2)c2cc(O)cc(O[C@H]4O[C@H](CO)[C@@H](O)[C@@H](O)[C@@H]4O)c2-c2cc3ccc2O)O[C@@H](CO)[C@@H](O)[C@@H]1O	0.12 (≈ 0.0728 µM)	0.5 (≈ 0.303 µM)	0.5 (≈ 0.303 µM)		0.5 (≈ 0.303 µM)	1.6	2 (≈ 1.21 µM)	> 128	120000				
CC(=O)N[C@@H]1[C@H](O[C@@H]2c3ccc(c(Cl)c3)Oc3cc4cc(c3O)Oc3ccc(cc3Cl)C[C@H]3NC(=O)[C@H](N)c5ccc(O)c(c5)Oc5cc(O)cc(c5)[C@H](NC3=O)C(=O)N[C@H]4C(=O)N[C@H]3C(=O)N[C@@H]2C(=O)N[C@H](C(=O)NCCCN(C)C)c2cc(O)cc(O[C@H]4O[C@H](CO)[C@@H](O)[C@@H](O)[C@@H]4O)c2-c2cc3ccc2O)O[C@@H](CO)[C@@H](O)[C@@H]1O	0.12 (≈ 0.0728 µM)	0.12 (≈ 0.0728 µM)	0.5 (≈ 0.303 µM)	> 128	0.5 (≈ 0.303 µM)	0.81	1 (≈ 0.607 µM)						
CC(=O)N[C@@H]1[C@H](O[C@@H]2c3ccc(c(Cl)c3)Oc3cc4cc(c3O)Oc3ccc(cc3Cl)C[C@H]3NC(=O)[C@H](N)c5ccc(O)c(c5)Oc5cc(O)cc(c5)[C@H](NC3=O)C(=O)N[C@H]4C(=O)N[C@H]3C(=O)N[C@@H]2C(=O)N[C@H](C(=O)NCCN2CCCC2)c2cc(O)cc(O[C@H]4O[C@H](CO)[C@@H](O)[C@@H](O)[C@@H]4O)c2-c2cc3ccc2O)O[C@@H](CO)[C@@H](O)[C@@H]1O	0.25 (≈ 0.151 µM)	0.12 (≈ 0.0723 µM)	0.25 (≈ 0.151 µM)	> 128	0.5 (≈ 0.301 µM)	0.41	0.5 (≈ 0.301 µM)						
CCCCN(CCCC)CCCNC(=O)[C@H]1NC(=O)[C@H]2NC(=O)[C@H](NC(=O)[C@@H]3NC(=O)[C@H]4NC(=O)[C@@H](Cc5ccc(c(Cl)c5)Oc5cc3cc(c5O)Oc3ccc(cc3Cl)[C@H]2O[C@@H]2O[C@@H](CO)[C@@H](O)[C@H](O)[C@@H]2NC(C)=O)NC(=O)[C@H](N)c2ccc(O)c(c2)Oc2cc(O)cc4c2)c2ccc(O)c(c2)-c2c(O[C@H]3O[C@H](CO)[C@@H](O)[C@@H](O)[C@@H]3O)cc(O)cc21	0.06 (≈ 0.0346 µM)	0.12 (≈ 0.0693 µM)	1 (≈ 0.577 µM)	> 128	0.5 (≈ 0.289 µM)	0.18	0.5 (≈ 0.289 µM)						
NCCCNC(=O)[C@H]1NC(=O)[C@H]2NC(=O)[C@H](NC(=O)[C@@H]3NC(=O)[C@H]4NC(=O)[C@@H](Cc5ccc(c(Cl)c5)Oc5cc3cc(c5O)Oc3ccc(cc3Cl)[C@H]2O)NC(=O)[C@H](N)c2ccc(O)c(c2)Oc2cc(O)cc4c2)c2ccc(O)c(c2)-c2c(O)cc(O)cc21	0.06 (≈ 0.0478 µM)	0.06 (≈ 0.0478 µM)	0.12 (≈ 0.0956 µM)		0.12 (≈ 0.0956 µM)	1.25	0.12 (≈ 0.0956 µM)		26000	0.12 (≈ 0.0956 µM)	32 (≈ 25.5 µM)	32 (≈ 25.5 µM)	4 (≈ 3.19 µM)
CCN(CC)CCCNC(=O)[C@H]1NC(=O)[C@H]2NC(=O)[C@H](NC(=O)[C@@H]3NC(=O)[C@H]4NC(=O)[C@@H](Cc5ccc(c(Cl)c5)Oc5cc3cc(c5O)Oc3ccc(cc3Cl)[C@H]2O[C@@H]2O[C@@H](CO)[C@@H](O)[C@H](O)[C@@H]2NC(C)=O)NC(=O)[C@H](N)c2ccc(O)c(c2)Oc2cc(O)cc4c2)c2ccc(O)c(c2)-c2c(O[C@H]3O[C@H](CO)[C@@H](O)[C@@H](O)[C@@H]3O)cc(O)cc21	0.06 (≈ 0.0358 µM)	0.12 (≈ 0.0716 µM)	0.25 (≈ 0.149 µM)	> 128	0.5 (≈ 0.298 µM)	0.3	0.5 (≈ 0.298 µM)						
N[C@H]1C(=O)N[C@@H]2Cc3ccc(c(Cl)c3)Oc3cc4cc(c3O)Oc3ccc(cc3Cl)[C@@H](O)[C@@H]3NC(=O)[C@H](NC(=O)[C@@H]4NC(=O)[C@@H](NC2=O)c2cc(O)cc(c2)Oc2cc1ccc2O)c1ccc(O)c(c1)-c1c(O)cc(O)cc1[C@@H](C(=O)O)NC3=O [TEICOPLANIN AGLYCON]	0.016 (≈ 0.0133 µM)	0.12 (≈ 0.1 µM)	0.06 (≈ 0.05 µM)		0.12 (≈ 0.1 µM)	0.95	0.12 (≈ 0.1 µM)		30000	0.25 (≈ 0.209 µM)	> 128	128 (≈ 107 µM)	64 (≈ 53.4 µM)
CC(=O)N[C@@H]1[C@H](O[C@@H]2c3ccc(c(Cl)c3)Oc3cc4cc(c3O)Oc3ccc(cc3Cl)C[C@H]3NC(=O)[C@H](N)c5ccc(O)c(c5)Oc5cc(O)cc(c5)[C@H](NC3=O)C(=O)N[C@H]4C(=O)N[C@H]3C(=O)N[C@@H]2C(=O)N[C@H](C(=O)O)c2cc(O)cc(O[C@H]4O[C@H](CO)[C@@H](O)[C@@H](O)[C@@H]4O)c2-c2cc3ccc2O)O[C@@H](CO)[C@@H](O)[C@@H]1O	0.25 (≈ 0.16 µM)	0.12 (≈ 0.0767 µM)	0.25 (≈ 0.16 µM)		0.5 (≈ 0.32 µM)	2.64	0.5 (≈ 0.32 µM)	> 128					
CN(C)CCCCCCCNC(=O)[C@H]1NC(=O)[C@H]2NC(=O)[C@H](NC(=O)[C@@H]3NC(=O)[C@H]4NC(=O)[C@@H](Cc5ccc(c(Cl)c5)Oc5cc3cc(c5O)Oc3ccc(cc3Cl)[C@H]2O)NC(=O)[C@H](N)c2ccc(O)c(c2)Oc2cc(O)cc4c2)c2ccc(O)c(c2)-c2c(O)cc(O)cc21	0.06 (≈ 0.0448 µM)	0.06 (≈ 0.0448 µM)	0.06 (≈ 0.0448 µM)		0.12 (≈ 0.0896 µM)	0.95	0.12 (≈ 0.0896 µM)		50000	0.12 (≈ 0.0896 µM)	128 (≈ 95.6 µM)	128 (≈ 95.6 µM)	16 (≈ 11.9 µM)
CN(C)CCCNC(=O)[C@H]1NC(=O)[C@H]2NC(=O)[C@H](NC(=O)[C@@H]3NC(=O)[C@H]4NC(=O)[C@@H](Cc5ccc(c(Cl)c5)Oc5cc3cc(c5O)Oc3ccc(cc3Cl)[C@H]2O)NC(=O)[C@H](N)c2ccc(O)c(c2)Oc2cc(O)cc4c2)c2ccc(O)c(c2)-c2c(O)cc(O)cc21	0.016 (≈ 0.0125 µM)	0.06 (≈ 0.0468 µM)	0.06 (≈ 0.0468 µM)		0.12 (≈ 0.0935 µM)	0.31	0.12 (≈ 0.0935 µM)		55000		32 (≈ 24.9 µM)	16 (≈ 12.5 µM)	8 (≈ 6.23 µM)
